Source: PubChem
Compounds with a hit are over-represented: about 3.5% of the library has one in this group of screens.
MrgX1 allo act: allosterically activates human MrgX1 receptor signaling; B-score at 10 µM; MrgX1-HEK293, Fluo-4 calcium flux, FDSS; hits give high values; AID 588675; Q96LB2; actives 0.63% (n = 310,000);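 active = plate-corrected calcium response at least 3 library SD above typical, normal starting fluorescence, not activating the receptor alone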;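 also: compound read alongside a low EC10 to EC30 dose of BAM8-22 agonist; peak minus trough fluorescence over baseline measured at the second addition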
Target sequence (Q96LB2 whole entry, looked up): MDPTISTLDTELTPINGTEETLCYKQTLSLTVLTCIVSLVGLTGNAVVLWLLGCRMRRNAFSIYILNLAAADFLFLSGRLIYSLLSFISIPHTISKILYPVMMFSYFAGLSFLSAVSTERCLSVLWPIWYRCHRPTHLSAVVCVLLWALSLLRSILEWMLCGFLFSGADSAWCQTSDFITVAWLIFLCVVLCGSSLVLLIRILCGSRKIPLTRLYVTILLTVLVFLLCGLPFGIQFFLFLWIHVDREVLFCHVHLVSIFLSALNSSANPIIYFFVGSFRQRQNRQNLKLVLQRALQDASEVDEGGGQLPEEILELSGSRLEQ
MrgX1 ag: agonists of human MrgX1 receptor; MrgX1-HEK293 cells, Fluo-4 calcium fluorescence, agonist mode; hits give high values; B-score at 10 µM; actives 0.44% (n = 310,000);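 active = calcium response B-score plate-corrected fluorescence ratio at least 3 library SD, with starting fluorescence B-score inside 5 SD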
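Assay system: MrgX1-expressing HEK293 cells / Amount: fifteen thousand cells per well / Doses: test compound in the initial addition of three / Timing: cells plated overnight, dye loaded 0.5 h 37 °C, 0.5 h room temperature / Technique: kinetic calcium dye fluorescence, Fluo-4 NW / Control set: positive and negative controls per plate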
MrgX1 antagonist: human MrgX1 receptor antagonism, primary screen; Q96LB2; MRGX1-HEK293 calcium flux, Fluo-4, BAM8-22 antagonism; hits give low values; B-score at 10 µM; actives 1.3% (n = 310,000); AID 588676;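 active = calcium-response B-score plate-corrected more than 3 library SD below zero, starting fluorescence within 5 deviations, no agonist response on first addition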;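 also: peak minus trough fluorescence over baseline after final BAM8-22 challenge near maximal dose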
RGS4 pot: potentiators or activators of RGS4 | HEK293 M3R/inducible RGS4, carbachol calcium flux Fluo4; hits give low values | B-score at 10 µM | actives 0.92% (n = 310,000) | AID 463111;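 active = B-score of the integrated calcium signal more than 4 SD below the library mean, with starting fluorescence not abnormally high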;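 also: negative B-score means reduced calcium response which marks RGS4 activation or potentiation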
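Test system: HEK293 cells with stable M3R and inducible RGS4; also added: carbachol at ECmax as muscarinic agonist stimulus; schedule: dye loading 30 min 37 °C, buffer rest 30 min RT; technique: kinetic calcium fluorescence imaging with Fluo4-AM dye, 2 µM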
RGS4 inh: inhibitors of human RGS4; P49798; HEK293 M3R/RGS4 inducible, Fluo-4 calcium flux; hits give high values; triggered by carbachol at its EC20; B-score at 10 µM; actives 0.45% (n = 310,000);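 active = B-score, a plate-corrected calcium signal, over three deviations above library mean, with baseline fluorescence within five deviations of library mean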;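 also: RGS4 expression induced by doxycycline in cells with stable M3 receptor; B-score is computed from the integrated fluorescence ratio over baseline after carbachol; higher B-score means a larger calcium signal and so more RGS4 inhibition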
Target sequence (P49798 whole entry, looked up): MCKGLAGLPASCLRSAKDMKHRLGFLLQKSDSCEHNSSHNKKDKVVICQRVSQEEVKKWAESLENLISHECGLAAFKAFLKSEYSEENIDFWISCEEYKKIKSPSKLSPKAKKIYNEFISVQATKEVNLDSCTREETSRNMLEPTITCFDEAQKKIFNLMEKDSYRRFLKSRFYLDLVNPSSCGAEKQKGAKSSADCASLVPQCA
MrgX1 antag conf: human MrgX1 receptor antagonism, re-confirmation screen. remaining BAM8-22 calcium response % of control (hits give low values), % at 10 µM. actives 19% (n = 2,300). shares compounds with MrgX1 antagonist. MrgX1-HEK293, BAM8-22 calcium flux, Fluo-4; hits give low values;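 active = remaining agonist calcium response no higher than 100% minus 3 SD of agonist-only control wells, with starting fluorescence near control levels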;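 also: agonist BAM8-22 given at a near maximal EC90 to ECmax level; peak minus minimum fluorescence divided by baseline after agonist addition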
HEK293 Ca flux: counter-screen for MrgX1 antagonists: effect in parental HEK293 cells | shares compounds with MrgX1 antagonist | Fluo-4 calcium fluorescence, FDSS | fluorescence ratio F(max-min)/F0 at 10 µM | actives 2% (n = 4,000) | AID 624111;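 active = duplicate-averaged calcium fluorescence ratio at least three times the standard deviation of buffer wells, a nonspecific response in parental cells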
HEK293 Ca counter: activity in parental HEK293 cells without MrgX1; actives 0.4% (n = 4,000); AID 624114; shares compounds with MrgX1 antagonist; fluorescence ratio F(max-min)/F0 at 10 µM; parental HEK293 calcium flux, Fluo-4 fluorescence ratio; hits give high values;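 active = calcium fluorescence ratio, averaged over duplicates, at least 3 SD of the buffer-well ratio, meaning a nonspecific response in receptor-free cells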;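 also: untransfected parental HEK293 lacking MrgX1 used as counterscreen for MrgX1 allosteric activators; fluorescence change taken during the second addition on a kinetic imager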
HEK293 Ca cntr2: activity in parental HEK293 cells lacking MrgX1 receptor. Fluo-4 calcium fluorescence (FDSS); hits give high values. actives 8.7% (n = 4,000). fluorescence ratio F(max-min)/F0 at 10 µM. AID 624115. shares compounds with MrgX1 antagonist;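 active = calcium fluorescence ratio at least three times the spread of buffer wells, meaning a non-specific response in parental cells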
Of the large screens only hits and unclear results are named; the others gave an inactive call (follow-up assays come after a bar, where shown).

CC(=O)NCCc1nc2cc(NC(=O)COc3ccc(C)cc3)ccc2n1C	MrgX1 antagonist -6.7 | MrgX1 antag conf inactive | HEK293 Ca flux inactive | HEK293 Ca counter inactive | HEK293 Ca cntr2 inactive
CCOC(=O)C(NC(=O)c1ccccc1)=C(C)C	MrgX1 antagonist -8.9 | MrgX1 antag conf inactive | HEK293 Ca flux inactive | HEK293 Ca counter inactive | HEK293 Ca cntr2 inactive
COc1cc(C2NC(=O)NC(O)(C(F)(F)F)C2C(=O)c2ccc(Cl)cc2)ccc1O (stereo not drawn)	none (no result: RGS4 pot, RGS4 inh)
COc1ccccc1C(=O)N1CCN(CCc2ccccc2)CC1	MrgX1 antagonist -5.4 | MrgX1 antag conf inactive | HEK293 Ca flux inactive | HEK293 Ca counter inactive | HEK293 Ca cntr2 inactive
COCCCNc1nc(N)c([N+](=O)[O-])c(NCC2CCCO2)n1 (stereo not drawn)	none
COc1ccc(C(c2c(O)nc(SC)n(C)c2=O)c2c(O)nc(SC)n(C)c2=O)cc1O	MrgX1 antagonist -7.3 | MrgX1 antag conf inactive | HEK293 Ca flux inactive | HEK293 Ca counter inactive | HEK293 Ca cntr2 inactive
Cc1ccc(-n2c(=O)cc(N3CCCCCC3)[nH]c2=O)cc1	MrgX1 antagonist -7.7 | MrgX1 antag conf inactive | HEK293 Ca flux inactive | HEK293 Ca counter inactive | HEK293 Ca cntr2 inactive
COc1cc(C(=S)N2CCOCC2)ccc1OS(=O)(=O)c1ccc(Cl)cc1	none
CCOC(=O)c1ccc(NC(=S)N2CCSC2c2ccc(OC)cc2)cc1 (stereo not drawn)	none
CS(=O)(=O)N(Cc1ccc(Cl)cc1)c1ccc(C(=O)NCCC2=CCCCC2)cc1	MrgX1 antagonist -5.44 | MrgX1 antag conf inactive | HEK293 Ca flux inactive | HEK293 Ca counter inactive | HEK293 Ca cntr2 inactive
CCN1CCN(CC(O)COCC2COc3ccccc3O2)CC1 (stereo not drawn)	none
O=C(O)c1ccccc1NS(=O)(=O)c1cccc(-n2sc3ccccc3c2=O)c1	MrgX1 antagonist -6.3 | MrgX1 antag conf 44% | HEK293 Ca flux inactive | HEK293 Ca counter inactive | HEK293 Ca cntr2 inactive
O=C(NNC(=O)c1cccs1)c1ccc(F)cc1	none
O=C(NCCN1CCN(C(=O)Nc2ccccc2)CC1)Nc1ccccc1	MrgX1 antagonist -6.1 | MrgX1 antag conf inactive | HEK293 Ca flux inactive | HEK293 Ca counter inactive | HEK293 Ca cntr2 inactive
CN(C)S(=O)(=O)c1ccc(C(=O)N2CCN=C2SCc2cccnc2)cc1	none
CC(C)C(=O)Nc1cc(C(F)(F)F)ccc1N1CCOCC1	MrgX1 antagonist -5 | MrgX1 antag conf 76% | HEK293 Ca flux inactive | HEK293 Ca counter inactive | HEK293 Ca cntr2 inactive
C=CCc1cccc(CNc2cnc3ccccc3c2)c1O	MrgX1 antagonist -6.6 | MrgX1 antag conf 82% | HEK293 Ca flux inactive | HEK293 Ca counter inactive | HEK293 Ca cntr2 inactive
O=C(Nc1nc(-c2ccccc2)cs1)c1ccc2c(=O)n3c(nc2c1)CCCCC3	MrgX1 antagonist -12 | MrgX1 antag conf 9.6% | HEK293 Ca flux inactive | HEK293 Ca counter inactive | HEK293 Ca cntr2 inactive
CC(C)Oc1ccc2c(c1)OC(c1ccccc1)(C(F)(F)F)NC2=O (stereo not drawn)	MrgX1 antagonist -5.77 | MrgX1 antag conf inactive | HEK293 Ca flux inactive | HEK293 Ca counter inactive | HEK293 Ca cntr2 inactive
COc1ccccc1Nc1c([N+](=O)[O-])cncc1[N+](=O)[O-]	none
CC(=O)NNC(=O)c1sc(=S)n2c1[nH]c(=O)c1sccc12	none
Cc1nn(-c2ccccc2)nc1C(=O)Nc1ccc2c(c1)OCCO2	MrgX1 antagonist -12 | MrgX1 antag conf inactive | HEK293 Ca flux inactive | HEK293 Ca counter inactive | HEK293 Ca cntr2 inactive
Cc1ccc(C)c2[nH]c(=O)c(CN(CCCN(C)C)C(=O)NCc3ccccc3)cc12	none
CC1(c2ccc(OC(F)F)cc2)NC(=O)N(CC(=O)Nc2ccc(S(N)(=O)=O)cc2)C1=O (stereo not drawn)	MrgX1 antagonist -6.9 | MrgX1 antag conf inactive | HEK293 Ca flux inactive | HEK293 Ca counter inactive | HEK293 Ca cntr2 inactive
CC(C)N(Cc1ccccc1)C(=O)C1CCN(c2ncnc3c2nc2n3CCCCC2)CC1	MrgX1 antagonist -4.8 | MrgX1 antag conf inactive | HEK293 Ca flux inactive | HEK293 Ca counter inactive | HEK293 Ca cntr2 57
O=C1CC(N2CCSCC2)C(=O)N1c1cccc(Br)c1 (stereo not drawn)	MrgX1 antagonist -9.1 | MrgX1 antag conf inactive | HEK293 Ca flux inactive | HEK293 Ca counter inactive | HEK293 Ca cntr2 inactive
COc1ccc(-c2csc(NC(=O)c3cccc(S(=O)(=O)N4CCN(C)CC4)c3)n2)cc1	MrgX1 antagonist -5.8 | MrgX1 antag conf inactive | HEK293 Ca flux inactive | HEK293 Ca counter inactive | HEK293 Ca cntr2 inactive
Nn1c(SCc2cccc3ccccc23)nnc1-c1ccco1	none
COc1ccc(-c2nnn(CC(=O)c3ccccc3)n2)cc1OC	MrgX1 antagonist -4.7 | MrgX1 antag conf inactive | HEK293 Ca flux inactive | HEK293 Ca counter inactive | HEK293 Ca cntr2 inactive
COc1cccc(N(CC(=O)NCCSc2ccc(Cl)cc2)S(C)(=O)=O)c1	none
COc1cccc(C(=O)Nc2cccc(C(C)=O)c2)c1	MrgX1 antagonist -8 | MrgX1 antag conf inactive | HEK293 Ca flux inactive | HEK293 Ca counter inactive | HEK293 Ca cntr2 inactive
O=c1c(-c2ccc(Br)cc2)coc2c(CN3CCCCC3)c(O)ccc12	none (no result: MrgX1 allo act, MrgX1 ag, MrgX1 antagonist)
O=C(COc1ccc2ccccc2c1Br)Nc1ncn[nH]1	MrgX1 antagonist -4.5 | MrgX1 antag conf inactive | HEK293 Ca flux inactive | HEK293 Ca counter inactive | HEK293 Ca cntr2 inactive
CCOc1ccc(C(=O)n2cc(C(=O)OC)c3ccccc32)cc1OCC	none
COCCNC(=S)N(CCN(C)C)Cc1cc2cc3c(cc2[nH]c1=O)OCO3	none
Cc1ccccc1N1CCN(S(=O)(=O)c2nnc(NC(=O)c3ccc(F)cc3)s2)CC1	none
Oc1c(Br)cc(Br)cc1C=NCc1ccc(F)cc1	MrgX1 antagonist -5.18 | MrgX1 antag conf inactive | HEK293 Ca flux inactive | HEK293 Ca counter inactive | HEK293 Ca cntr2 inactive
C=CCNC(=O)COC(=O)c1ccc(C)c(NC(=O)c2ccco2)c1	MrgX1 antagonist -7.6 | MrgX1 antag conf inactive | HEK293 Ca flux inactive | HEK293 Ca counter inactive | HEK293 Ca cntr2 inactive
Cc1nc(S/C(=C/c2ccc(-c3ccc(Cl)cc3)o2)C(=O)O)n[nH]1	none
O=[N+]([O-])c1ccc(CSc2ncnc3c2ncn3[C@@H]2O[C@H](CO)[C@@H](O)[C@H]2O)cc1	none (no result: RGS4 pot, RGS4 inh)
